Marks after values point to notes of the source that are not given here.
Tests used:
[1] = system: luminal epithelium of the uterus; experiment: Histology of uterine luminal epithelial cell height in immature rats; type: in vivo, Sprague Dawley rats; conditions: 3 days
In short: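 Rats got daily s.c. doses for 3 days from postnatal day 20 and were killed 27 h after the last dose. Uteri were fixed in Bouin's solution for 24 h, paraffin-embedded, cut as 8 µm serial cross sections and H&E-stained. Luminal epithelial cell height was measured by light microscopy in the mid-region of each horn, in five areas from five sections ~160 µm apart. Mean and SD were reported; Dunnett's test compared groups with sesame-oil controls.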

human ERα = target: T1, human ERα (Homo sapiens, UniProt P03372); experiment: Ligand binding assay for ERα
T1 sequence (P03372 1-595): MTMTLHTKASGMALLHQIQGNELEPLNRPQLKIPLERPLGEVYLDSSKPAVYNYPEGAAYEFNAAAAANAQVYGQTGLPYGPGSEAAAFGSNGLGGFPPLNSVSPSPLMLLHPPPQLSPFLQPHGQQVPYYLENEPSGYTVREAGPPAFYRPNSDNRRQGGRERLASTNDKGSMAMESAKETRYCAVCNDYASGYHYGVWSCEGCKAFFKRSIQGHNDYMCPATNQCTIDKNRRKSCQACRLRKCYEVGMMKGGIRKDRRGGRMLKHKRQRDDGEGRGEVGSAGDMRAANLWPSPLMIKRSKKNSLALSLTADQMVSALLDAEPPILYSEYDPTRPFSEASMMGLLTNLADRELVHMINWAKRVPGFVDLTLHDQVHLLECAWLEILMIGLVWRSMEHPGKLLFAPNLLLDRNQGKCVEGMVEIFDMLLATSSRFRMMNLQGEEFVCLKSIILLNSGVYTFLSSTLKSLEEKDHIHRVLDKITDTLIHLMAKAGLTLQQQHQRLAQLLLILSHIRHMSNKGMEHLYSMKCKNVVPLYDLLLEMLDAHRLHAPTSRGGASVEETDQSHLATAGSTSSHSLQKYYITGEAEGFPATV

human ERβ = human ERβ (Homo sapiens, UniProt Q92731); experiment: Ligand binding assay for ERβ
Sequence of human ERβ (Q92731 whole entry): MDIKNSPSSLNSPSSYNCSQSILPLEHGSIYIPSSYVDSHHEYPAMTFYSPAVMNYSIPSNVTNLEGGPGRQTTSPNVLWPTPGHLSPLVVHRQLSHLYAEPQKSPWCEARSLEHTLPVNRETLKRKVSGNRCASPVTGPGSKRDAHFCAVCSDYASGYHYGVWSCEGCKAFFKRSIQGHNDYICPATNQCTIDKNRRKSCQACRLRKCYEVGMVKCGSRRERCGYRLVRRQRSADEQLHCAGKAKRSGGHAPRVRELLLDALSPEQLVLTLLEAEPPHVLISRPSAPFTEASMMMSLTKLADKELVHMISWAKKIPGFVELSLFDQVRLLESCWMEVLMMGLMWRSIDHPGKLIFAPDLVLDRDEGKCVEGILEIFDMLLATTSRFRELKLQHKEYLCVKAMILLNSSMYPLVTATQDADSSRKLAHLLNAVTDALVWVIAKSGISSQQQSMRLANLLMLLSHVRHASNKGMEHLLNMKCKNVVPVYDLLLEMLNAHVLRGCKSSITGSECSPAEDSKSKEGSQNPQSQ

uterus of immature rats = experiment: Uterotrophic assay in immature female rats; type: in vivo, Sprague Dawley rats; conditions: 3 days; for Body weight, mean / Uterus wet weight, mean / Uterus/body weight: immature female rats; for Change in wet uterine weight: immature rats
In short: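 Female Sprague Dawley rats were housed at 23±1°C on a standard diet. From postnatal day 20 they were injected s.c. once daily for 3 days at 10 ml/kg in sesame oil. Doses were test compound at 1 g/kg/day or 17α-ethynylestradiol at 0.1 or 3 µg/kg/day; controls got sesame oil. Vaginal opening and clinical signs were monitored. On day 23, 27 h after the last dose, uteri were excised with ovaries attached and weighed. Dunnett's test was used versus controls.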

MCF-7 cells = experiment: MCF-7 cell proliferation assay; type: cell-based, human; conditions: 1 μM
In short: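 MCF-7 cells were kept in RPMI-1640 with 10% heat-inactivated FBS at 37°C and 5% CO2. Cells were seeded at 10 000 cells/well in phenol red-free RPMI-1640 with 10% charcoal dextran-treated FBS. After 1 day the medium was changed and cells received test compound (0.001–0.1 mM) or 0.5 nM E2, with or without 1 µM tamoxifen. After three days, proliferation was read by colorimetric MTT assay. Mean and SD of six experiments.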

[2] = 1 g kg^−1 day^−1 s.c., vs vehicle-treated controls

Effect upon the ability of E2 to bind to ERα (human ERα)	IC50 (human ERβ)	Compound	Hypertrophy of the uterine luminal epithelium [1, 2]	Body weight, mean (uterus of immature rats; 1 g kg^−1 day^−1 s.c.)	Uterus wet weight, mean (uterus of immature rats; 1 g kg^−1 day^−1 s.c.)	Uterus/body weight (uterus of immature rats; 1 g kg^−1 day^−1 s.c.)	Change in wet uterine weight (uterus of immature rats; 1 g kg^−1 day^−1 s.c.)	Hypertrophy of the uterine luminal epithelium (luminal height) ([1]; 0.1 μg kg^−1 day^−1 s.c.)	Hypertrophy of the uterine luminal epithelium ([1]; 3 μg kg^−1 day^−1 s.c.)	Body weight, mean (uterus of immature rats; 0.1 μg kg^−1 day^−1 s.c.)	Uterus wet weight, mean (uterus of immature rats; 0.1 μg kg^−1 day^−1 s.c.)	Uterus/body weight (uterus of immature rats; 0.1 μg kg^−1 day^−1 s.c.)	Body weight, mean (uterus of immature rats; 3 μg kg^−1 day^−1 s.c.)	Uterus wet weight, mean (uterus of immature rats; 3 μg kg^−1 day^−1 s.c.)	Uterus/body weight (uterus of immature rats; 3 μg kg^−1 day^−1 s.c.)	Increase in wet uterine weight compared with vehicle-treated controls (uterus of immature rats; doses of 0.1 and 3 μg kg^−1 day^−1 s.c.)	Effect on MCF-7 proliferation when administered alone (MCF-7 cells)
little or no effect	17 µM	CCCCCCC/C=C/C(=O)O [2DEA, trans-2-decenoic acid]	mild hypertrophy	45.9 g	22.9 mg	0.51	did not detect an increase	–	–	–	–	–	–	–	–	–	–
little or no effect	90 µM	O=C(O)/C=C/CCCCCCCO [10H2DA, 10-hydroxy-trans-2-decenoic acid]	mild hypertrophy	42.9 ^* g	25.9 mg	0.59	did not detect an increase	–	–	–	–	–	–	–	–	–	–
–	–	C#C[C@]1(O)CC[C@H]2[C@@H]3CCc4cc(O)ccc4[C@H]3CC[C@@]21C [17αEE2, 17α-ethynylestradiol, reference compound]	–	–	–	–	–	only a mild increase in luminal height	marked hypertrophy	47.9 g	41.0 ^** mg	0.87	47.1 g	115 ^** mg	2.5	over 1.5 fold	–
little or no effect	6 µM	C=C(CC[C@@H](C)[C@H]1CC[C@H]2[C@@H]3CC=C4C[C@@H](O)CC[C@]4(C)[C@H]3CC[C@]12C)C(C)C [24MET, 24-methylenecholesterol]	mild hypertrophy	47.5 g	25.9 mg	0.55	did not detect an increase	–	–	–	–	–	–	–	–	–	–
–	–	CC/C(=C(\c1ccccc1)c1ccc(OCCN(C)C)cc1)c1ccccc1 [tamoxifen]	–	–	–	–	–	–	–	–	–	–	–	–	–	–	no effect on proliferation

Compound	Effect upon the ability of E2 to bind to ERα (human ERα)	IC50 (human ERβ)	Hypertrophy of the uterine luminal epithelium [1, 2]	Body weight, mean (uterus of immature rats; 1 g kg^−1 day^−1 s.c.)	Uterus wet weight, mean (uterus of immature rats; 1 g kg^−1 day^−1 s.c.)	Uterus/body weight (uterus of immature rats; 1 g kg^−1 day^−1 s.c.)	Change in wet uterine weight (uterus of immature rats; 1 g kg^−1 day^−1 s.c.)	Hypertrophy of the uterine luminal epithelium (luminal height) ([1]; 0.1 μg kg^−1 day^−1 s.c.)	Hypertrophy of the uterine luminal epithelium ([1]; 3 μg kg^−1 day^−1 s.c.)	Body weight, mean (uterus of immature rats; 0.1 μg kg^−1 day^−1 s.c.)	Uterus wet weight, mean (uterus of immature rats; 0.1 μg kg^−1 day^−1 s.c.)	Uterus/body weight (uterus of immature rats; 0.1 μg kg^−1 day^−1 s.c.)	Body weight, mean (uterus of immature rats; 3 μg kg^−1 day^−1 s.c.)	Uterus wet weight, mean (uterus of immature rats; 3 μg kg^−1 day^−1 s.c.)	Uterus/body weight (uterus of immature rats; 3 μg kg^−1 day^−1 s.c.)	Increase in wet uterine weight compared with vehicle-treated controls (uterus of immature rats; doses of 0.1 and 3 μg kg^−1 day^−1 s.c.)	Effect on MCF-7 proliferation when administered alone (MCF-7 cells)
O=C(O)CCCCCCCCCO [10HDA, 10-hydroxydecanoic acid]	little or no effect	140 µM	mild hypertrophy	45.8 g	25.2 mg	0.55	did not detect an increase	–	–	–	–	–	–	–	–	–	–

From PMC2529378 (Evidence-based Complementary and Alternative Medicine : eCAM, 2007)
